Measured values as given in ChEMBL document CHEMBL3758120, “Synthesis and Mechanism Studies of 1,3-Benzoazolyl Substituted Pyrrolo[2,3-b]pyrazine Derivatives as Nonintercalative Topoisomerase II Catalytic Inhibitors” (J Med Chem, 2016).
The source made the active and inactive calls. No cut-off for these calls is given here.

Columns and labels:
[1] = molecular target: DNA topoisomerase 2-alpha (Homo sapiens, UniProt P11388); test: Inhibition of purified human topoisomerase 2-mediated relaxation of supercoiled pBR322 DNA at 50 uM incubated for 30 mins by agarose gel electrophoresis
Chain of DNA topoisomerase 2-alpha (P11388 whole entry): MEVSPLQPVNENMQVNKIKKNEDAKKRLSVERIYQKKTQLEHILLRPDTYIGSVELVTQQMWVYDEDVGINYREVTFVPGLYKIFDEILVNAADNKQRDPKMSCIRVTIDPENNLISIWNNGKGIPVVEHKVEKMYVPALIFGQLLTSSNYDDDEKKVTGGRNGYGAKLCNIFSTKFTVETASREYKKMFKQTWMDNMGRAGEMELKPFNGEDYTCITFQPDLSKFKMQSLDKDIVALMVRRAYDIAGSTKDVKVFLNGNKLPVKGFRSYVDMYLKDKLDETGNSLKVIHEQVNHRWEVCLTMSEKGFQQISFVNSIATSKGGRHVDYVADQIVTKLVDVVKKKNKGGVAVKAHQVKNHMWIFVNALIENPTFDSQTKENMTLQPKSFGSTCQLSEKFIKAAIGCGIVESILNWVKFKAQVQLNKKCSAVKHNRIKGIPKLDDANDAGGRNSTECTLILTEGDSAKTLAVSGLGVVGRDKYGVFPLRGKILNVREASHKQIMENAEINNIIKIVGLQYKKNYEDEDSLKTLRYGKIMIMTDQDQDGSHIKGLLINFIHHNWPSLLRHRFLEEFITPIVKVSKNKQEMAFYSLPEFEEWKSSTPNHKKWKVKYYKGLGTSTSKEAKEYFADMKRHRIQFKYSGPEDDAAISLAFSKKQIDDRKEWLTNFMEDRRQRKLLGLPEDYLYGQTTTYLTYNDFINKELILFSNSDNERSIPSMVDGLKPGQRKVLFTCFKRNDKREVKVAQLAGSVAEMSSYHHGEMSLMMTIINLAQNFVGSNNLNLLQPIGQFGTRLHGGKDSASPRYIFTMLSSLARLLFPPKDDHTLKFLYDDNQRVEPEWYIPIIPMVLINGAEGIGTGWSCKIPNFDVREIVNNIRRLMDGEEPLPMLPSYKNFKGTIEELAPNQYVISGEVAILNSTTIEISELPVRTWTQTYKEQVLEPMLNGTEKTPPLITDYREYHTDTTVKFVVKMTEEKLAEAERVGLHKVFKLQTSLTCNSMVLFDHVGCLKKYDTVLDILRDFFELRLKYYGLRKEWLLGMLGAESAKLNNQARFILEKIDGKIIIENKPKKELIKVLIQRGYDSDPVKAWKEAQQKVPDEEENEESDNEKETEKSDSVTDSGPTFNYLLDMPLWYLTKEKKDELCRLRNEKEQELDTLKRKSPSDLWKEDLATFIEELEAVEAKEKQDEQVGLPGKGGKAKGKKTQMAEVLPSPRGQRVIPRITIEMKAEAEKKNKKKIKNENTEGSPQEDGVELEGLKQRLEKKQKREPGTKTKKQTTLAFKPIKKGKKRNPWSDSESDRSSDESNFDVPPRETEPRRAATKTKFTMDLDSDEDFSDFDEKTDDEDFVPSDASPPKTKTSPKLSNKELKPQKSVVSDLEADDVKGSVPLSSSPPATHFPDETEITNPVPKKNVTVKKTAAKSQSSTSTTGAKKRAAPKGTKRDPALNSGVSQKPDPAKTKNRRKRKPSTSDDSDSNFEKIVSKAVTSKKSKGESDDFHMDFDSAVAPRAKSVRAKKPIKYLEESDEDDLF
Procedure, shortened: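 Reactions contained 0.2 μg supercoiled pBR322 in 50 mM Tris-HCl pH 8.0, 150 mM NaCl, 10 mM MgCl2, 0.5 mM DTT, 30 μg/ml BSA, normally 2 mM ATP (1, 2 or 4 mM in ATP-competition runs). Started with 1 U human Topo II, 30 min at 37 °C, stopped with sarcosyl buffer, run on 1% agarose 1.5 h at 75 V, gel-stained and imaged under UV.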

[2] = tested on: HeLa; test: Antiproliferative activity against human HeLa cells after 48 hrs by MTT assay; format: functional, cell-based
Procedure, shortened: (§1)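 Cells seeded at 5000 per well and left overnight, then exposed to increasing concentrations (0-50 μM) for 48 h. […] HL-60/MX2 is a mitoxantrone-selected HL-60 derivative with reduced Topo IIα/β.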

[3] = Antiproliferative activity against human MDA-MB-201 cells after 48 hrs by MTT assay; format: functional, cell-based; procedure, shortened: as §1
[4] = tested on: A549; test: Antiproliferative activity against human A549 cells after 48 hrs by MTT assay; format: functional, cell-based; details: A549, 48 h; procedure, shortened: as §1
[5] = tested on: K562; test: Antiproliferative activity against human K562 cells after 48 hrs by MTT assay; format: functional, cell-based; details: K562, 48 h; procedure, shortened: as §1
[6] = tested on: Raji; test: Antiproliferative activity against human Raji cells after 48 hrs by MTT assay; format: functional, cell-based; procedure, shortened: as §1
[7] = Antiproliferative activity against human HL60 cells after 48 hrs by MTT assay; format: functional, cell-based; details: HL-60, 48 h; procedure, shortened: as §1
[8] = Antiproliferative activity against human HL60/MX2 cells after 48 hrs by MTT assay; format: functional, cell-based; details: HL60/MX2, 48 h; procedure, shortened: as §1
[9] = tested on: HL-60; test: Resistance index, ratio of IC50 for human HL60/MX2 cells to IC50 for HL60 cells; format: functional
Procedure, shortened: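 Resistance index calculated as MTT-derived IC50 (48 h exposure, 0-50 μM, A570 readout) in HL-60/MX2 divided by IC50 in parental HL-60.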

[10] = tested on: HEK293; test: Cytotoxicity against HEK293 cells after 48 hrs by MTT assay; format: cell-based; details: Homo sapiens, HEK293, 48 h

Row | inhibition [1] | IC50 [2] [µM] | IC50 [4] [µM] | IC50 [5] [µM] | IC50 [6] [µM] | SMILES | IC50 [3] [µM] | IC50 [7] [µM] | IC50 [8] [µM] | Ratio IC50 [9] | IC50 [10] [µM]
1 | Active | 3.64 | 2.27 | 1.27 | 0.72 | CCN(CC)CCCCn1c(N)c(-c2nc3cc(Cl)ccc3[nH]2)c2nc(C#N)c(C#N)nc21 | 2.84 | 0.82 | 1.77 | 2.2 | 3.86
2 | Active | 3.12 | 12.1 | 1.93 | 0.95 | CN(C)CCCCn1c(N)c(-c2nc3cc(Cl)ccc3[nH]2)c2nc(C#N)c(C#N)nc21 | 3.28 | 1.48 | 0.58 | 0.4 | 4.73
3 | inactive | > 50 | – | – | – | CN(C)CCCCn1c(N)c(C#N)c2nc(C#N)c(C#N)nc21 | – | 12.9 | – | – | –
4 | – | 10.8 | – | – | – | CN(C)CCCCCn1c(N)c(-c2nc3ccccc3[nH]2)c2nc(C#N)c(C#N)nc21 | – | 3.42 | – | – | –
5 | inactive | > 50 | > 50 | > 50 | 2.08 | CCN(CC)CCn1c(N)c(-c2nc3ccccc3n2C)c2nc(C#N)c(C#N)nc21 | > 50 | 8.8 | 3.25 | 0.4 | 25.4
6 | Active | 16.5 | > 50 | 10.7 | 3.11 | CN(C)CCCn1c(N)c(-c2nc3cc(Cl)ccc3[nH]2)c2nc(C#N)c(C#N)nc21 | 28.1 | 2.93 | 5.31 | 1.8 | 11.7
7 | inactive | > 50 | > 50 | > 50 | 15.4 | N#Cc1nc2c(-c3nc4ccccc4[nH]3)c(N)n(CCc3ccccc3)c2nc1C#N | > 50 | > 50 | > 50 | – | > 50
8 | inactive | 12.2 | 8.67 | > 50 | 3.19 | N#Cc1nc2c(-c3nc4ccccc4o3)c(N)n(CCCN3CCCCC3)c2nc1C#N | 32.2 | 3.82 | 5.45 | 1.4 | 19.2
9 | inactive | > 50 | > 50 | 11.3 | 11.8 | CN(C)CCn1c(N)c(-c2nc3cc(Cl)ccc3[nH]2)c2nc(C#N)c(C#N)nc21 | > 50 | > 50 | > 50 | – | > 50
10 | inactive | > 50 | > 50 | > 50 | 46.5 | CN(C)CCn1c(N)c(-c2nc3ccccc3n2C)c2nc(C#N)c(C#N)nc21 | > 50 | > 50 | 4.68 | – | > 50
11 | inactive | > 50 | > 50 | > 50 | 31.5 | CCN(CC)CCn1c(N)c(-c2nc3cc(Cl)ccc3[nH]2)c2nc(C#N)c(C#N)nc21 | > 50 | > 50 | 9.29 | – | > 50
12 | – | 26.3 | – | – | – | N#Cc1nc2c(-c3nc4ccccc4[nH]3)c(N)n(CCCNc3ccccc3)c2nc1C#N | – | 6.92 | – | – | –
13 | Active | 24.4 | > 50 | 4.83 | 1.62 | CCN(CC)CCCn1c(N)c(-c2nc3cc(Cl)ccc3[nH]2)c2nc(C#N)c(C#N)nc21 | 23.2 | 3.47 | 2.46 | 0.7 | 8.42
